Test results reported in the EternaBench riboswitch data.

Tested on: MS2 coat protein
Assay: apparent Kd, MS2 coat protein; higher = weaker binding; RNA-MaP array; FMN 200 µM where present
How it was run: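 In 100 mM Tris-HCl pH 7.5, 80 mM KCl, 4 mM MgCl2, BSA, DTT, yeast tRNA and Tween-20, SNAP-549-labelled MS2 coat protein was titrated from 0.7 or 1.5 nM, doubling to 3 µM, over designs transcribed by stalled E. coli RNA polymerase on Illumina sequencing-chip clusters. This was done first without ligand, then with ligand held constant. After green signal was normalised to red-channel RNA signal and control-cluster median Fmax, the apparent Kd was taken as the median of filtered per-cluster binding-curve fits.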

[1] = designed as: OFF switch for flavin mononucleotide, no ligand
[2] = ligand present: flavin mononucleotide, designed as: OFF switch for flavin mononucleotide
[3] = designed as: ON switch for flavin mononucleotide, no ligand
[4] = ligand present: flavin mononucleotide, designed as: ON switch for flavin mononucleotide

Sequence	apparent Kd [1] [µM]	apparent Kd [2] [µM]	apparent Kd [3] [µM]	apparent Kd [4] [µM]
GAGAGGUCAGGAUAUGCAUGGCGGGACUUGCGUCGUGGCGUGCAGAAGGGACAUGAGGAUCACCCAUGUGGAGG	0.169	0.203	–	–
AAAAAACAUGAGGAUCACCCAUGUAAGGAUAUGCUAAAAAAAAAAAAAAAAAAAAAAUGCAGAAGGUACAAAAA	0.0636	0.0782	–	–
UGUGCGUAUGUGAGGAUAUGCUGGUCCUUGGAUCAGCAGAAGGCACAUGAGGAUCACCCAUGUGGUGUCGUACG	0.114	0.185	–	–
AACCUGAGGCUUUGCUUUAGGUGAACAUGAGGAUCACCCAUGUAGGAUAUGGUAGGCUUUGCUUACCAGAAGGACAUAUUAAUU	0.0393	0.0861	–	–
CGGGUCAACAUGAGGAUCACCCAUGUACUGCUAAUGCAGUCACAGGAUAUCUUCGGUAGAUUAGAAGAGAAGGGUGAUGCCCAG	–	–	0.136	0.117
AUAUGAUAGAUAGGAUAUACAGAUGAAUAAUAAGUAGAAGGAUCAAAUGGGAAUUAUACAUGAGGAUCACCCAUGUUUUUGGAU	–	–	0.0501	0.0321
UGUUACUAGUAAGGAUAUACUUGCGAUAAGCUUGUAGAAGGUACAGUCUUUUGUAUAACAUGUUUACAUGAGGAUCACCCAUGU	–	–	0.00971	0.00878
UAUUUAUAAUAUUUUAACAUGAGGAUCACCCAUGUCGCUAGACAGGAUAUAUUUUAUUUGUUUAAGUAGAAGGGUCGUAGAUUU	–	–	0.166	0.138
GUGCUUAUCGAAGGAUAUGGUUACAUGAGGAUCACCCAUGUUAUGCUUGGUUACUUGUUUAGUUUCCAGAAGGUCGAUUAGUUG	0.0755	0.17	–	–
CUUUUGUGAGGAUAUCAGUAGUAAAAAAAUAAAAUUACUACUGAGAAGGCACAUGAGGAUCACCCAUGUGCCUC	0.0139	0.0129	–	–
UGCGGAAUCACAGGAUAUGCGGGAAGAACGAUACCGUACAUGAGGAUCACCCAUGUGGCGGCAAAGCAGAAGGGUGGUUCUCGC	–	–	0.00842	0.00579
GCCUCAGAAUUAAUUGUGAGAAGCAGAAGGCUAUAUCUUAUGUUAAACAUGAGGAUCACCCAUGUAGAGGAUAUGCUAUUACAG	0.00768	0.0177	–	–
CCCGCCCGUCGAGGAUAUAUUAUAUGACAACAAACACAUACAUGAGGAUCACCCAUGUCCCAUGUAUAGAAGGCGACCUGCGUC	–	–	0.0748	0.0983
CAGGUAGACUGAGGAUAUACAAUAAAGACCUAGUCUAUCUAGGUCUUCACAUGAGGAUCACCCAUGUAGAAGGCAGUCUGCCUG	0.0191	0.0385	–	–
CGCUGCCACGCAGGAUAUGCAUUGGAUUCCAAUGCAGAAGGGCGAUUACAUGAGGAUCACCCAUGUGUCGGCAGUGAAGAAGAG	–	–	0.59	0.0448
UUUUCACAUGAGGAUCACCCAUGUGAGGAUAUGGAGCGCGACCGCGCGGUCGCGUACACCAGAAGGCGCAUGAU	0.0305	0.0366	–	–
CCAGAGGUCACAGGAUAUGACUCGUCCAAAUGGUCAGAAGGGUGAAUCACAUUAUGUAUACAUGAGGAUCACCCAUGUCCUACG	–	–	0.0932	0.498
GCUUGUGAAGGAUAUACUGGCGGCGUGCGCUCGGCGCGCGCACAUGAGGAUCACCCAUGUAGAAGGUCAGGCGU	0.0138	0.0125	–	–
UAAUAUUUAUGAUAUUAUUACAUUAGAAGGCUAUACAUGUGGAUACAUGAGGAUCACCCAUGUAUAGAGGAUAUAGACAUAUAU	0.357	0.537	–	–
GUCGGAAACGACAAGUAGCAAUCGGAGGAUAUUCAUUAAAACAUGAGGAUCACCCAUGUAAAAUGGGAGAAGGCCGAUUGCUAC	–	–	0.0136	0.00603
AUUUAUGUCAAAGGAUAUAUAAAUAAAUUUAUAACAUGAGGAUCACCCAUGUACUUUAGUAUGAGGUAGAAGGUUGAUAAGAGU	–	–	0.0476	0.0356
GGAUAGGACAGAGGAUAUACGUGCUAGCGAUACUAGCAAAAUUUCCUCACAUGAGGAUCACCCAUGUAGAAGGCUGUCCUAUCG	0.0157	0.427	–	–
UUUUAACAUGAGGAUCACCCAUGUGAGGAUAUCGAAAUUUAUAUUAAUAUUUAUAUUACGAGAAGGCACAUUUU	0.0816	0.0824	–	–
UCUACUUUACAUGAUUCAUCAACACAGGAUAUACCCGCAACAUGAGGAUCACCCAUGUAGGCCCGGUAGAAGGGUGCUUGGGAA	–	–	0.0108	0.00643
